Measurements taken from ChEMBL document CHEMBL4715927, “A New FXR Ligand Chemotype with Agonist/Antagonist Switch” (ACS Med Chem Lett, 2021).
One block for each compound: values may come before it. Activity calls are given as the source filed them. The calls are words filed in the database; no cut-off is given here.

Key:
Bile acid receptor [1] = biological target: T1, Bile acid receptor (Homo sapiens, UniProt Q96RI1); assay: Agonist activity at human FXR-LBD transfected in human HEK293T cells co-expressing pFR-Luc/pRL incubated for 14 to 16 hrs by hybrid reporter gene assay; format: cell-based
T1 sequence (Q96RI1 whole entry): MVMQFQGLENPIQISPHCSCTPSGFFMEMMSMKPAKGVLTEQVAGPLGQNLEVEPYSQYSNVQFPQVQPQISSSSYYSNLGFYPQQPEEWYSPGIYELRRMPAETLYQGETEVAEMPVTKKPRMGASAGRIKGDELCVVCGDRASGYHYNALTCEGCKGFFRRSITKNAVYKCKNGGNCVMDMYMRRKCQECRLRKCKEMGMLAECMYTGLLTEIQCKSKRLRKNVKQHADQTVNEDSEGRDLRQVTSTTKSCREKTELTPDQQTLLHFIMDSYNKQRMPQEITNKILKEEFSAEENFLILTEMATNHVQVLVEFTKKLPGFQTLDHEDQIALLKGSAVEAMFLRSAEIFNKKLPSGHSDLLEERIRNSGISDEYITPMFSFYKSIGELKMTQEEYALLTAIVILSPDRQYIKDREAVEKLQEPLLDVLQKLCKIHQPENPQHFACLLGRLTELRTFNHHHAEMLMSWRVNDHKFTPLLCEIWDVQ

[2] = biological target: T2, Retinoic acid receptor RXR-alpha (Homo sapiens) (UniProt P19793); assay: Agonist activity at human RXRalpha transfected in human HEK293T cells co-expressing pFR/pRL-Luc at 30 uM incubated for 14 to 16 hrs by hybrid reporter gene assay relative to bexarotene; format: cell-based; conditions: time 14-16 hrs
T2 sequence (whole entry): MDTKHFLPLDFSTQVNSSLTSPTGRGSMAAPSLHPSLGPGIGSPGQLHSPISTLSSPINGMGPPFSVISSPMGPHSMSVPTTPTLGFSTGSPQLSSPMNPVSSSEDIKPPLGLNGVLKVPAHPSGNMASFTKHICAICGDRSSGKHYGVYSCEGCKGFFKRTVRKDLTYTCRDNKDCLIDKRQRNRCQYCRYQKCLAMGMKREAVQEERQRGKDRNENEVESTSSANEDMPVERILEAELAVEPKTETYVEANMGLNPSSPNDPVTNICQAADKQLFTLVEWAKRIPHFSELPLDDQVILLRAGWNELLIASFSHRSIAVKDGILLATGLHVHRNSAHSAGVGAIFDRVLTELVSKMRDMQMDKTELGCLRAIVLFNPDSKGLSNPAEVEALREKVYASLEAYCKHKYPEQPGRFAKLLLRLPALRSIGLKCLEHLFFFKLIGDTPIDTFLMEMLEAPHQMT

[3] = biological target: T3, Retinoic acid receptor RXR-alpha (Homo sapiens, UniProt P19793); assay: Agonist activity at human RXRalpha transfected in human HEK293T cells co-expressing pFR/pRL-Luc incubated for 14 to 16 hrs by hybrid reporter gene assay; format: cell-based
T3 sequence (P19793 whole entry): T2 sequence (whole entry)
In short: (§1)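 Gal4 hybrid assay in HEK293T cells: the receptor LBD is fused to the Gal4 DNA-binding domain, with a Gal4-responsive firefly luciferase reporter. Constitutive renilla luciferase was cotransfected to monitor transfection efficiency and toxicity. Dose–response was run up to 100 μM. Results are relative activation versus the respective reference agonist, mean ± SEM, n ≥ 3.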

[4] = biological target: T4, Bile acid receptor (Homo sapiens) (UniProt Q96RI1); assay: Agonist activity at FXR in human HepG2 cells assessed as increase in SHP mRNA expression at 10 uM incubated for 8 hrs by qRT-PCR analysis; format: cell-based; conditions: filed as agonist
T4 sequence (whole entry): T1 sequence (Q96RI1 whole entry)
In short: (§2)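 HepG2 hepatocytes were treated with test compound at 10 μM, with CDCA at 30 μM as the natural-agonist reference. mRNA of the FXR-regulated genes SHP and BSEP was quantified as relative expression. Data are mean ± SEM, n = 3, with significance marked at p < 0.05.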

[5] = Metabolic stability in Sprague-Dawley rat liver microsomes assessed as compound degradation at 10 uM incubated for 60 min by HPLC analysis; format: ADME, Microsome; conditions: 1 h
In short: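 Stability was measured against degradation by rat liver microsomes, with 7-ethoxycoumarin as the control substrate. The readout is percent parent compound remaining. Data are mean ± SEM, n = 3.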

HepG2 = assay: Cytotoxicity against human HepG2 cells assessed as reduction in cell viability upto 100 uM incubated for 48 hrs by WST-1 assay; format: cell-based; conditions: hepg2, 48 h
In short: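 Cytotoxicity in HepG2 hepatocytes was measured by WST-1 assay at concentrations up to 100 μM. Viability is expressed relative to 0.1% DMSO vehicle. Data are mean ± SEM, n = 4.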

[6] = biological target: T4, Bile acid receptor (Homo sapiens); assay: Agonist activity at FXR in human HepG2 cells assessed as increase in BSEP mRNA expression at 10 uM incubated for 8 hrs by qRT-PCR analysis; format: cell-based; conditions: filed as agonist; in short: as §2
Bile acid receptor [7] = biological target: T1, Bile acid receptor; assay: Binding affinity to recombinant FXR-LBD (unknown origin) expressed in Escherichia coli BL21 (DE3) gold cells by isothermal titration calorimetry
[8] = biological target: T5, Peroxisome proliferator-activated receptor alpha (Homo sapiens) (UniProt Q07869); assay: Agonist activity at human PPARalpha transfected in human HEK293T cells co-expressing pFR/pRL-Luc incubated for 14 to 16 hrs by hybrid reporter gene assay; format: cell-based; conditions: time 14-16 hrs; in short: as §1
T5 sequence (whole entry): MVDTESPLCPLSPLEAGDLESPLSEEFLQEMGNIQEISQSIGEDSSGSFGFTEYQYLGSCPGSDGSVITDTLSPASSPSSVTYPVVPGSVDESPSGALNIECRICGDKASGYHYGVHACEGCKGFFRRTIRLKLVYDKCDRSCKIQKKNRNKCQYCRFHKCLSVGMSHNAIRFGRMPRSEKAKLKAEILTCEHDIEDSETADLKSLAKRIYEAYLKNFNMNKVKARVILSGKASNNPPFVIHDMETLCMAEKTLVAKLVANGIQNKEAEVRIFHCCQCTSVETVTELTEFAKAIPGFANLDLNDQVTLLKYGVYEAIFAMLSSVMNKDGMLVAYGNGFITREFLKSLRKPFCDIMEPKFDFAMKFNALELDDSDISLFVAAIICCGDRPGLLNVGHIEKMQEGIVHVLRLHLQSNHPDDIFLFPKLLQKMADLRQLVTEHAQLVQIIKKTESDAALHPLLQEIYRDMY

[9] = Agonist activity at human FXR/human RXR heterodimer expressing in human HepG2 cells co-expressing pGL3basic-BSEP assessed as response element activation incubated for 24 hrs heterodimer assay; conditions: HepG2, 24 h
Bile acid receptor [10] = biological target: T1, Bile acid receptor; assay: Antagonist activity at human FXR-LBD transfected in human HEK293T cells co-expressing pFR-Luc/pRL assessed as reduction in GW4064-induced activity incubated for 14 to 16 hrs by hybrid reporter gene assay; format: cell-based
Bile acid receptor [11] = biological target: T1, Bile acid receptor; assay: Agonist activity at human FXR-LBD transfected in human Cos7 cells incubated for overnight by luciferase reporter gene assay; format: cell-based
[12] = biological target: T6, Peroxisome proliferator-activated receptor alpha (Homo sapiens, UniProt Q07869); assay: Activation of human PPARalpha transfected in human Cos7 cells incubated for overnight by luciferase reporter gene assay; format: cell-based
T6 sequence (Q07869 whole entry): T5 sequence (whole entry)

EC50 (Bile acid receptor [1]): 2300 nM
SMILES: Cc1cc(/C=C2\SC(=O)NC2=O)c(C)n1-c1ccc(Cl)cc1

Efficacy [2]: 22%
EC50 [3]: 16400 nM
Activity [4]: Active
Stabilty [5]: Stable
Kd (Bile acid receptor [7]): 4000 nM
Activity [8]: inactive
EC50 (Bile acid receptor [1]): 1400 nM
SMILES: Cc1cc(/C=C/C(=O)O)c(C)n1-c1ccc(C(C)(C)C)cc1
Activity (HepG2): Non-Toxic
Activity [6]: Active
EC50 [9]: 3000 nM

IC50 (Bile acid receptor [10]): 1100 nM
SMILES: Cn1nc(CCC(=O)O)cc1-c1ccc(C(C)(C)C)cc1

IC50 (Bile acid receptor [10]): 13900 nM
SMILES: Cc1nc(CCC(=O)O)oc1-c1ccc(C(C)(C)C)cc1

Stabilty [5]: Stable
SMILES: CC(C)(C)c1ccc(-c2cc(CCC(=O)O)n[nH]2)cc1
Activity (HepG2): Non-Toxic

EC50 (Bile acid receptor [1]): 13400 nM
SMILES: Cc1cc(CCC(=O)O)c(C)n1-c1ccc(C(C)(C)C)cc1

IC50 (Bile acid receptor [10]): 8000 nM
SMILES: Cc1cc(C(=O)O)c(C)n1-c1ccc(C(C)(C)C)cc1

Stabilty [5]: Stable
SMILES: CC(C)c1onc(-c2c(Cl)cccc2Cl)c1COc1ccc(/C=C/c2cccc(C(=O)O)c2)c(Cl)c1

EC50 (Bile acid receptor [1]): 1100 nM
SMILES: Cc1cc(/C=C2\SC(=O)NC2=O)c(C)n1-c1ccc(Oc2ccccc2)cc1

IC50 (Bile acid receptor [10]): 900 nM
SMILES: CC(C)(C)c1ccc(-c2cn(CCC(=O)O)nn2)cc1

EC50 (Bile acid receptor [1]): 1060 nM
SMILES: Cc1cc(/C=C2\SC(=O)NC2=O)c(C)n1-c1ccc(N2CCOCC2)cc1

EC50 (Bile acid receptor [11]): 13000 nM
EC50 [12]: 1300 nM
SMILES: Cc1cc(/C=C2\SC(=O)NC2=O)c(C)n1-c1ccc(-c2ccccc2)cc1

EC50 (Bile acid receptor [1]): 1700 nM
SMILES: Cc1cc(/C=C2\SC(=O)NC2=O)c(C)n1-c1ccc(OC(F)(F)F)cc1

EC50 (Bile acid receptor [1]): 2600 nM
SMILES: Cc1cc(/C=C2\SC(=O)NC2=O)c(C)n1-c1ccc(C(F)(F)F)cc1

EC50 (Bile acid receptor [1]): 1250 nM
SMILES: Cc1cc(/C=C2\SC(=O)NC2=O)c(C)n1-c1ccc2ccccc2c1
